Results reported in ChEMBL document CHEMBL3632578, “Identification of β-Lapachone Analogs as Novel MALT1 Inhibitors To Treat an Aggressive Subtype of Diffuse Large B-Cell Lymphoma” (J Med Chem, 2015).
Values belong to the compound of their own block, whether it stands above or below them.

Tests used:
[1] = biological target: T1, Mucosa-associated lymphoid tissue lymphoma translocation protein 1 (Homo sapiens, UniProt Q9UDY8); experiment: Inhibition of MALT1 in human Jurkat cell lysate preincubated for 2 hrs followed by addition of 25 uM Ac-LRSR-AMC substrate for 3 hrs by fluorescence based assay; type: cell-free
T1 sequence (Q9UDY8 whole entry): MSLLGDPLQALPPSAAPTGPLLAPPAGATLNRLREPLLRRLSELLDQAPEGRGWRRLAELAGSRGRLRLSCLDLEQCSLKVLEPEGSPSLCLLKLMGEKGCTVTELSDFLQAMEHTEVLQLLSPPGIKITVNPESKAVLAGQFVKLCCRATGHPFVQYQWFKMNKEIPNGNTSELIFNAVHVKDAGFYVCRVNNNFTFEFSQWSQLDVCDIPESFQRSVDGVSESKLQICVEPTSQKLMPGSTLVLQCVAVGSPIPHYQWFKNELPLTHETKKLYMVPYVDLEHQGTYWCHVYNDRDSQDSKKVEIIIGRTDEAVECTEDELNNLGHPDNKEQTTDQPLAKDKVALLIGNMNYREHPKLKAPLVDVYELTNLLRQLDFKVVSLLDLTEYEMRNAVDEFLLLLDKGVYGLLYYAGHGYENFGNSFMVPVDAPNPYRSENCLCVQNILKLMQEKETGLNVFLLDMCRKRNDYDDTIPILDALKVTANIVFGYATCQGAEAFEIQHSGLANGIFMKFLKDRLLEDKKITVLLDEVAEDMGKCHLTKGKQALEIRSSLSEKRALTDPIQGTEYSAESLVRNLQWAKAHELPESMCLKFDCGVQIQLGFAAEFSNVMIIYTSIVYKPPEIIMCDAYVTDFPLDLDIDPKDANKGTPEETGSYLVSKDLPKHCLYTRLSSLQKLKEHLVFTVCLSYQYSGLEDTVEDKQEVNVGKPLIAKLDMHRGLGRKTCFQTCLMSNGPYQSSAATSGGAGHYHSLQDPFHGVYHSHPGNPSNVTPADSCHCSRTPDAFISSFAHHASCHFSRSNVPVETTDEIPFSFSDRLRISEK
How it was run: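 MALT1 paracaspase activity in Jurkat cell lysate, read as fluorescence from AMC (7-amino-4-methylcoumarin) released when MALT1 cleaves the fluorogenic tetrapeptide Ac-LRSR-AMC. Inhibition is taken against an untreated control. IC50 is the mean of two independent experiments, each run in duplicate.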

[2] = biological target: T1, Mucosa-associated lymphoid tissue lymphoma translocation protein 1; experiment: Inhibition of His-tagged human MALT1 (catalytic domain-339-719 aa) by fluorescence based assay using 25 uM Ac-LRSR-AMC as substrate
[3] = Antiproliferative activity against human OCI-LY3 cells after 48 hrs by MTT assay; type: functional, cell-based; details: OCI-Ly3, 48 h
[4] = biological target: T2, Mucosa-associated lymphoid tissue lymphoma translocation protein 1 (Homo sapiens) (UniProt Q9UDY8); experiment: Inhibition of MALT1 paracaspase activity in human OCI-LY3 cells assessed as decrease in cleaved CYLD level after 24 hrs by western blot analysis; type: cell-based
T2 sequence (whole entry): T1 sequence (Q9UDY8 whole entry)

[5] = Antiproliferative activity against human SupT1 cells; type: functional, cell-based; details: SUP-T1
HuT78 = experiment: Antiproliferative activity against human HUT78 cells; type: functional, cell-based
A549 = experiment: Antiproliferative activity against human A549 cells; type: functional, cell-based
[6] = Antiproliferative activity against human MJ cells; type: functional, cell-based
[7] = Antiproliferative activity against human NK92 cells; type: functional, cell-based

IC50 [2]: 9300 nM
Structure (SMILES): CC1(C)CCC2=C(O1)c1cc(O)ccc1C(=O)C2=O

IC50 [1]: 20.4 µM
Structure (SMILES): CC(C)NC1=CC(=O)C(=O)c2ccccc21

IC50 [2]: 9200 nM
Structure (SMILES): COc1ccc2c(c1)C1=C(CCC(C)(C)O1)C(=O)C2=O
IC50 [3]: 17 µM

IC50 [2]: 9200 nM
Structure (SMILES): CC1(C)CCC2=C(O1)c1ccc(Br)cc1C(=O)C2=O
IC50 [3]: 4.1 µM

IC50 [2]: 600 nM
Structure (SMILES): COc1ccc2c(c1)C(=O)C(=O)C1=C2OC(C)(C)CC1
IC50 [3]: 3.1 µM

IC50 [2]: 1500 nM | inhibition [4]: Dose-dependent effect
Structure (SMILES): CC1(C)CCC2=C(O1)c1ccc(F)cc1C(=O)C2=O
IC50 [3]: 3.3 µM

IC50 [1]: 14.4 µM
Structure (SMILES): O=C1C=C(NCCCN2CCCC2=O)c2ccccc2C1=O

IC50 [1]: 7.8 µM
Structure (SMILES): COCCNC1=CC(=O)C(=O)c2ccccc21
IC50 [3]: > 10 µM

IC50 [2]: 2300 nM
Structure (SMILES): COc1cc2c(cc1OC)C1=C(CCC(C)(C)O1)C(=O)C2=O
IC50 [3]: 8.5 µM

IC50 [1]: 14.9 µM
Structure (SMILES): CC(C)(C)OC(=O)NCCNC1=CC(=O)C(=O)c2ccccc21

IC50 [2]: 400 nM
Structure (SMILES): CC1(C)CCC2=C(O1)c1ccc([N+](=O)[O-])cc1C(=O)C2=O
IC50 [3]: 4.6 µM

IC50 [2]: 1600 nM | IC50 (A549): 5.7 µM | inhibition [4]: Dose-dependent effect
Structure (SMILES): CC1(C)CCC2=C(O1)c1ccc(C#N)cc1C(=O)C2=O
IC50 [5]: 5.6 µM | IC50 (HuT78): 12.3 µM | IC50 [3]: 1.5 µM | IC50 [6]: 16.7 µM | IC50 [7]: 17 µM

IC50 [1]: 2.5 µM
Structure (SMILES): CN(C)C1=CC(=O)C(=O)c2ccccc21
IC50 [3]: > 10 µM

Continued, compound first:

Structure (SMILES): O=C1C=C(NCCCN2CCCC2)c2ccccc2C1=O
IC50 [1]: 11.9 µM

Structure (SMILES): COCCOc1nc(-c2ccc(Cl)c(Cl)c2)n(-c2ccc(NC(=O)CCl)cc2)n1
IC50 [2]: 3300 nM | IC50 [3]: 2.6 µM

Structure (SMILES): CC(C)=CCC1=C(O)C(=O)c2cc(Br)ccc2C1=O
IC50 [1]: > 10 µM

Structure (SMILES): O=C1C=C(NCCN2CCOCC2)c2ccccc2C1=O
IC50 [1]: 21.9 µM

Structure (SMILES): CN(C)CCNC1=CC(=O)C(=O)c2ccccc21
IC50 [1]: 1.6 µM

Structure (SMILES): O=C1C=C(NCC(=O)N2CCCC2)c2ccccc2C1=O
IC50 [1]: 4.1 µM

Structure (SMILES): O=C1C=C(NCCc2ccccc2)c2ccccc2C1=O
IC50 [1]: > 100 µM

Structure (SMILES): O=C1C=C(NC2CCN(Cc3ccccc3)CC2)c2ccccc2C1=O
IC50 [1]: 5.4 µM

Structure (SMILES): CC(C)=CCC1=C(O)C(=O)c2cc(F)ccc2C1=O
IC50 [1]: > 10 µM

Structure (SMILES): CC1(C)CCC2=C(O1)c1ccccc1C(=O)C2=O [LAPACHONE]
IC50 [1]: 1.9 µM | IC50 [2]: 1200 nM | IC50 [3]: 4 µM

Structure (SMILES): O=C1C=C(NC2CCN(Cc3ccccc3)C2)c2ccccc2C1=O (stereo not drawn)
IC50 [1]: 1.5 µM | IC50 [3]: > 10 µM

Structure (SMILES): O=C(CNC1=CC(=O)C(=O)c2ccccc21)NCCc1ccccc1
IC50 [1]: 3.1 µM

Structure (SMILES): COc1cc2c(cc1OC)C(=O)C1=C(CCC(C)(C)O1)C2=O
IC50 [1]: > 10 µM

Structure (SMILES): CNC(=O)CNC1=CC(=O)C(=O)c2ccccc21
IC50 [1]: 3 µM | IC50 [3]: 9.4 µM
